Measured values collected from several papers.
Each line is one published result; the experiments were not run side by side.
Target: Homeodomain-interacting protein kinase 3 (HIPK3, Homo sapiens, UniProt Q9H422)

`C1=C/COCc2cc(ccc2OCCN2CCCC2)Nc2nccc(n2)-c2cccc(c2)COC/1` gave a remaining binding of 15% (binding; 0.1 µM).
With `CC(C)S(=O)(=O)c1ccc2nccc(Nc3ccc4sc(C5CCCC5)nc4c3)c2c1` the activity vs control was 102% (enzyme activity, inhibitor; 1 µM).
For `Cc1ccc(NC(=O)c2ccnc(C(F)(F)F)c2)cc1-c1cc(OCCO)nc(N2CCOCC2)c1`, the remaining binding was 98% (binding, competition with immobilised ligand; 1 µM).
With `C#Cc1cc(-c2cc(Nc3nc(N[C@@H](C)c4ccc(F)cn4)ncc3Cl)n[nH]2)ccc1C=O` the inhibition was 39.6% (enzyme activity, inhibitor; 0.2 µM).
For `C=CC(=O)N1CCC([C@@H]2CCNc3c(C(N)=O)c(-c4ccc(Oc5ccccc5)cc4)nn32)CC1`, the inhibition was 4% (enzyme activity, inhibitor; 1 µM).
For `CN1CCN(C(=O)c2ccc(NC(=O)Nc3ccc(N(C)c4ccnc(Nc5ccc(CS(C)(=O)=O)cc5)n4)cc3)cc2)CC1`, the remaining binding was 71% (binding, competition with immobilised ligand; 1 µM).
`CO[C@@H]1[C@H](N(C)C(=O)c2ccccc2)C[C@H]2O[C@]1(C)n1c3ccccc3c3c4c(c5c6ccccc6n2c5c31)C(=O)NC4` gave an inhibition of 30% (enzyme activity, inhibitor; 1 µM).
For `CCCCC(=O)Nc1ccc(-c2ccc3ncn(CCC)c(=O)c3c2)cn1`, the remaining binding was 100% (binding, competition with immobilised ligand; 0.5 µM).
